Consider 13 compounds from ChEMBL document CHEMBL1781883, “Design of novel neurokinin 1 receptor antagonists based on conformationally constrained aromatic amino acids and discovery of a potent chimeric opioid agonist-neurokinin 1 receptor antagonist” (J Med Chem, 2011).

In assay [1] the target is T1, Substance-P receptor (Homo sapiens, UniProt P25103). Description: Agonist activity at human NK1 receptor expressed in CHO-K1 cells at 10^-4 M after 30 mins by aequorin luminescence assay. In kind it is functional, cell-based. In outline:
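CHO-K1 cells stably expressing human NK1R and transfected with apoaequorin; loaded 4 h with 5 μM coelenterazine h in BSA-medium, diluted 10-fold, further 30 min. Compound added to wells; cells (2.5 × 10^4) injected, light read every second for 30 s, then 10 nM ATP injected as positive control and read 10 s more. Duplicates; expressed as % of luminescence at 10^-4 M SP.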

In assay [2] the target is T1, Substance-P receptor. Description: Antagonist activity at human NK1 receptor expressed in CHO-K1 cells assessed as inhibition of substance P-induced calcium-dependent aequorine luminescence. In kind it is functional, cell-based. The settings on record: read-out: pA2 (converted). Put shortly:
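Aequorin-expressing CHO-K1/hNK1 cells charged 4 h with 5 μM coelenterazine h, then diluted and held 30 min. SP series 10^-11 to 10^-4 M combined with test compound at 10^-8 to 10^-4 M; cell injection started 30 s luminescence read, then 10 nM ATP control.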

In assay [3] the target is T1, Substance-P receptor. Put plainly: Displacement of [3H]SP from human recombinant NK1 receptor expressed in CHO cells after 20 mins by liquid scintillation counting. In kind it is cell-based. In outline:
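Crude membranes from hNK1/CHO cells; 20 µg incubated with 0.4 nM [3H]SP and six test concentrations in duplicate, 50 mM Tris pH 7.4 with 5 mM MgCl2, bacitracin, bestatin, captopril, PMSF; 25 °C, 20 min. Nonspecific binding with 10 µM SP. Filtration on PEI-soaked GF/B, scintillation counting; IC50 by nonlinear regression, Ki by Cheng–Prusoff; three independent experiments, mean ± SEM.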

For assay [4], the target named is T1, Substance-P receptor. Put plainly: Antagonist activity at NK1 receptor. In kind it is functional.

Calls of active or inactive are those of the source. The calls are words filed in the database; no cut-off is given here.

T1 sequence (P25103 whole entry): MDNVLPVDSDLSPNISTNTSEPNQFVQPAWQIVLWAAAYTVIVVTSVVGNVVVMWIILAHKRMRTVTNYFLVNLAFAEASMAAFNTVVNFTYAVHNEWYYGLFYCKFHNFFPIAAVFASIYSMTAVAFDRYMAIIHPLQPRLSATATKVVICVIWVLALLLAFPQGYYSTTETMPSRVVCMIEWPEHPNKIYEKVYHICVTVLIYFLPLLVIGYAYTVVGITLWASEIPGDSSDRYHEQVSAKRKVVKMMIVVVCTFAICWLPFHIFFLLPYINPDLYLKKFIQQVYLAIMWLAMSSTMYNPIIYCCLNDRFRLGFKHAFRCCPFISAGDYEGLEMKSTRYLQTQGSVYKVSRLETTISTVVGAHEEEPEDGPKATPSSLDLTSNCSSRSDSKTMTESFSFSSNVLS

With `CC(=O)N1Cc2[nH]c3ccccc3c2C[C@@H]1C(=O)N(C)Cc1cc(C(F)(F)F)cc(C(F)(F)F)c1`, the result in assay [1] was inactive.

As to `CC(=O)N[C@H]1Cc2ccccc2[C@@H](c2ccccc2)N(CC(=O)N(C)Cc2cc(C(F)(F)F)cc(C(F)(F)F)c2)C1=O`, the outcome in assay [1] was inactive.

On to `CC(=O)N[C@H]1Cc2ccccc2[C@@H](c2ccccc2)N(CC(=O)NCc2cc(C(F)(F)F)cc(C(F)(F)F)c2)C1=O`, for which the outcome in assay [1] was inactive.

Turning to `CC(=O)N1Cc2ccccc2C[C@H]1C(=O)N(C)Cc1cc(C(F)(F)F)cc(C(F)(F)F)c1`, the Kb in assay [2] is 31.6 nM. In addition, in assay [1], the result was inactive. Moreover, the inhibition constant Ki in assay [3] worked out at 32 nM.

`O=C1O[C@@H](Cc2c[nH]c3ccccc23)C(=O)N1Cc1cc(C(F)(F)F)cc(C(F)(F)F)c1`: in assay [4], it took 25 nM to reach half-maximal inhibition (IC50).

As to `CC(=O)N1Cc2[nH]c3ccccc3c2C[C@H]1C(=O)N(C)Cc1cc(C(F)(F)F)cc(C(F)(F)F)c1`, in assay [1], the outcome was inactive.

Turning to `CC(=O)N[C@H]1Cc2c([nH]c3ccccc23)CN(Cc2cc(C(F)(F)F)cc(C(F)(F)F)c2)C1=O`, the result in assay [1] was inactive.

On to `CC(=O)N[C@H]1Cc2ccccc2CN(CC(=O)N(C)Cc2cc(C(F)(F)F)cc(C(F)(F)F)c2)C1=O`, for which the Kb in assay [2] was 3.98 nM. In assay [1], the result was inactive. The Ki in assay [3] was 27 nM.

As for `CC(=O)N[C@@H]1Cc2ccccc2[C@@H](c2ccccc2)N(CC(=O)N(C)Cc2cc(C(F)(F)F)cc(C(F)(F)F)c2)C1=O`, the outcome in assay [1] was inactive.

`CC(=O)N1Cc2ccccc2C[C@H]1C(=O)NCc1cc(C(F)(F)F)cc(C(F)(F)F)c1`: the outcome in assay [1] was inactive.

For the compound `CC(=O)N[C@H]1Cc2c([nH]c3ccccc23)CN(CC(=O)N(C)Cc2cc(C(F)(F)F)cc(C(F)(F)F)c2)C1=O`, the outcome in assay [1] was inactive.

Regarding `CC(=O)N[C@@H]1Cc2c([nH]c3ccccc23)CN(CC(=O)N(C)Cc2cc(C(F)(F)F)cc(C(F)(F)F)c2)C1=O`, the outcome in assay [1] was inactive.

Regarding `CC(=O)N[C@H]1Cc2ccccc2CN(CC(=O)NCc2cc(C(F)(F)F)cc(C(F)(F)F)c2)C1=O`, the Kb in assay [2] is 631 nM. Also, the outcome in assay [1] was inactive. The Ki in assay [3] amounted to 387 nM.
